Compound activity from PubChem.
Rows were chosen to be rich in hits. Some 3% of all compounds tested hit in one or more screens of this group.
Hsp70 act: switches on Hsp70 transcription. hit rate 0.04% among 200,000. HeLa Hsp70 promoter luciferase reporter, luminescence; scaled: vehicle 0, proteasome-inhibitor control 100%. activation, % at 10 µM;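 active = activation above the mean across all tested compounds plus 3 SD, cutoff set per campaign, cut at about 5.5% in these data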;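 note: 100% = MG132 at 30 µM as the positive control and 0% = DMSO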
NPY Y1 blocker: blocks the human neuropeptide Y Y1 receptor | P25929 | HEK293-CNG Y1 cells, membrane potential fluorescence; NPY at EC95, then isoproterenol | inhibition, % at 3.6 µM | hit rate 1% among 200,000 | AID 1040;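 active = inhibition above the campaign mean inhibition of all tested compounds plus 3 SD, cut at about 20% in these data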;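 note: 0% = DMSO wells given NPY plus isoproterenol and 100% = isoproterenol alone without NPY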
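Assay system: HEK293 Y1/CNG channel cell line; Doses: single compound dose of 3.6 µM, 0.4% DMSO; Timing: dye 3 h, compound 60 min room temperature, stimulation 45 min; Technique: Membrane-potential fluorescent dye readout; Measure: % inhibition of NPY effect.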
NPY1 pot ag: potentiators or agonists of human neuropeptide Y receptor Y1 | NPY-Y1 expressing cells, potentiator/agonist activation | activation, % at 3.6 µM | hit rate 0.37% among 220,000 | AID 1304; in the data active = activation above about 33%, passing the limit was not always enough;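 note: cells stimulated with NPY at EC10 then isoproterenol at EC100; 0% = low agonist plus stimulus and 100% = saturating agonist plus stimulus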
Wee1 degr inh: blocks degradation of human Wee1 kinase; HeLa Luc-Wee1K328M stability, luciferase luminescence; 100% = proteasome inhibitor MG132 effect; reporter increase, % at 5 µM; hit rate 1.2% among 220,000; AID 1321;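 active = activation above the mean of all tested compounds plus 3 SD, set per screening run, cut at about 8.8% in these data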;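 note: cells exposed to compound for 20 h before luminescence read; 0% = DMSO alone and 100% = MG132 at 30 µM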
NPY-Y2 antag: antagonists of human neuropeptide Y receptor Y2; P49146; NPY-Y2 expressing cells, antagonist mode; inhibition, % at 2.7 µM; hit rate 0.99% among 140,000; AID 793; in the data active = inhibition above about 17%;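 note: 0% = vehicle with agonist challenge and 100% = reference antagonist with challenge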
Target sequence (P49146 whole entry, looked up): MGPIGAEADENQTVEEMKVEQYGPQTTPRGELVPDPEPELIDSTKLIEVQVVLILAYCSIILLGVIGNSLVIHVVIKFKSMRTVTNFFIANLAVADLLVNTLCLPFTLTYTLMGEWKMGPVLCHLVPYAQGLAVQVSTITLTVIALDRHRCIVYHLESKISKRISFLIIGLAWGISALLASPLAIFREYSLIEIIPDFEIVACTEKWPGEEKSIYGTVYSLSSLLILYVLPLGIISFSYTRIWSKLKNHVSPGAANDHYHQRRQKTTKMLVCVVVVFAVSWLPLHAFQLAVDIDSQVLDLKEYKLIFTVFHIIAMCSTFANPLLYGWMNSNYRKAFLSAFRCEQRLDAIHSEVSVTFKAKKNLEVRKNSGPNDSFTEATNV
NPY2 pot ag: potentiators or agonists of human neuropeptide Y receptor Y2 | P49146 | cells expressing NPY-Y2, potentiator/agonist read-out | activation, % at 3.6 µM | hit rate 0.45% among 220,000 | AID 1359; in the data active = activation above about 27%;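 note: cells stimulated with NPY near EC25 plus isoproterenol at EC100; 0% = vehicle plus submaximal agonist and 100% = vehicle plus saturating agonist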
Wee1 degr conf: confirmation of human Wee1 degradation inhibitors; activation, % at 5 µM; HeLa Luc-Wee1K328M degradation, luminescence; vehicle 0%, proteasome-blocked wells 100%; hit rate 4% among 1,100; shares compounds with Wee1 degr inh; in the data active = activation above about 8.9%
An asterisk follows results filed as active; x = not tested or not shown.

SMILES	Hsp70 act	NPY Y1 blocker	NPY1 pot ag	Wee1 degr inh	NPY-Y2 antag	NPY2 pot ag	Wee1 degr conf
CCCn1nnc(NC(=O)C(c2ccccc2)c2ccccc2)n1	0	12	12	5	4	2	x
C/C(=N\Nc1ccc([N+](=O)[O-])cc1)c1ccc(C#N)cc1	x	x	20	-1	x	14	x
Cc1ccc2c(c1)sc1ncc(NC(=O)c3ccc(F)cc3)c(=O)n12	0	5	7	3	x	6	x
Clc1ccc(Cn2ncc3c(N4CCCC4)ncnc32)cc1	0	1	-38	16*	4	-14	-1
COc1cc(/C=N/NC(=O)c2cc(C3CC3)[nH]n2)ccc1O	x	x	10	12*	x	-3	-1
Cc1ccc(C(=O)NNC(=S)NC(=O)COc2ccccc2)cc1	0	10	-4	14*	1	2	3
CCc1nnc2n1N=C(c1ccc(-c3cc(Cl)ccc3Cl)o1)CS2	0	2	-16	0	3	-1	x
Cn1c(=O)n(Cc2ccccc2Br)c2ccccc21	0	0	0	-1	x	-4	x
O=C(Nc1ccccc1)C1=C[C@H](C2CC2)C[C@H](OCCCCO)O1	0	3	0	-1	x	2	x
CCOC(=O)NC(=O)/C(C=Nc1ccc(Cl)cc1)=C(\C)O	-1	3	-2	2	x	-10	x
O=C(Nc1nc2c(s1)CCCC2)c1cc2n(n1)C(C(F)(F)F)CC(C1CC1)N2 (stereo not given)	0	8	9	15*	-2	1	2
COC(=O)c1ccccc1NC(=O)Cn1c(CCC(=O)O)ccc1-c1cccs1	0	4	-2	17*	4	-1	7
Cc1ccc(C(=O)CC(C(=O)O)P(=O)(c2ccccc2)c2ccccc2)cc1 (stereo not given)	0	4	3	14*	x	8	1
CCn1cc(CNC(=O)c2c(-c3c(Cl)cccc3Cl)noc2C)c(C)n1	0	-5	-19	3	3	2	x
CC(C)CNC(=S)N(Cc1ccco1)Cc1cc2cc3c(cc2[nH]c1=O)OCCO3	0	1	1	-1	2	14	x
CN(C)C(=S)NC(=O)C12CC3(C)CC(C)(CC(C)(C3)C1)C2	x	x	36	11*	x	-1	-1
Cc1ccc2c(CC(=O)N3CCc4ccccc43)coc2c1	0	8	-9	18*	4	6	2
CCOc1ccc(-c2cc(C(=O)N3CCN(C)CC3)c3ccccc3n2)cc1	0	-2	0	17*	3	10	1
CCOC(=O)C(=Cc1c[nH]c2ccc(S(=O)(=O)N(C)C)cc12)C(=O)OCC	x	x	-1	12*	x	-30	1
CCOc1ccc(S(=O)(=O)NCCC(=O)N2CCN(c3ccc(OC)cc3)CC2)cc1	0	2	-20	11*	x	-10	-1
Cc1ccccc1-n1c2nc(=O)n(C)c(=O)c-2cc2ccccc21	x	x	-1	14*	x	-13	1
CC1(C)CC2CC(C)(CN2C(=S)NC(=O)c2ccccc2Cl)C1 (stereo not given)	0	8	0	-2	1	-9	x
C=CCNC(=O)c1ccccc1Cl	0	-4	-3	-3	-1	8	x
CCN(CC)CCn1c(SCC(=O)Nc2cccc(OC)c2)nc2c(sc3ccccc32)c1=O	0	4	-39	12*	x	-29	5
O=C(N/N=C/C(Br)=C\c1ccccc1)c1cccs1	x	x	10	12*	x	0	5
SMILES	Hsp70 act	NPY Y1 blocker	NPY1 pot ag	Wee1 degr inh	NPY-Y2 antag	NPY2 pot ag	Wee1 degr conf
CS(=O)(=O)Nc1cccc(C2=NN(S(C)(=O)=O)C(c3ccc4c(c3)OCO4)C2)c1 (stereo not given)	0	2	-3	13*	1	8	6
Cc1ccccc1NC(=S)N(Cc1cccs1)C1CCCCC1	0	1	14	3	x	3	x
CN1/C(=C\C(=O)COC(=O)CNC(=O)c2ccccc2F)C(C)(C)c2ccccc21	0	7	-22	23*	4	-8	-1
Cc1ccc(-n2nnnc2CSc2nnc(-c3ccc(O)cc3)o2)cc1	0	5	-12	-3	2	-2	x
O=c1[nH]c2ccccc2nc1/C=C/c1ccc(O)cc1	0	-9	-4	11*	x	-8	6
Cn1nc(C(=O)Nc2nc(-c3ccc(F)cc3)cs2)ccc1=O	x	x	-11	2	x	-1	x
CC1CCCN(CC(O)COC(c2ccccc2)c2ccccc2)C1 (stereo not given)	-1	16	-3	12*	x	-5	-1
CC(=O)c1ccc(N=Nc2ccc(C)cc2)cc1	0	-3	2	24*	x	-6	-4
Cc1nc(SCC(=O)NC(=O)NCCC(C)C)c2c(-c3cccs3)csc2n1	0	-2	-23	0	2	2	x
O=C1CCCCC1C(Nc1ccc(Br)cc1)c1ccccc1 (stereo not given)	0	-8	19	-1	-2	-2	x
NNC(=O)CNC(c1ccccc1)c1cc(Br)ccc1NC(=O)c1cccc(Cl)c1 (stereo not given)	0	-2	0	-2	-1	-3	x
CC[n+]1c(C)cc2c(sc3ccccc32)c1C	0	-1	-10	-2	x	-7	x
COc1ccc(/C=N\NC(=O)c2cc(O)c(O)c(O)c2)cc1CN1CCN(c2ccc(F)cc2)CC1	0	-2	-18	4	4	1	x
CC(C)N(C(=O)Cc1ccccc1[N+](=O)[O-])C(C)C	0	-4	13	4	x	10	x
O=C(Cn1cnc2cc([N+](=O)[O-])ccc2c1=O)NC(c1ccccc1)c1ccccc1	0	0	-7	1	3	-2	x
Cc1nc(NC(=O)c2ccc3c(c2)OCO3)ccc1Br	1	4	2	19*	x	2	1
Cc1ccc(OCC(=O)Nc2cc(C(=O)O)cc(C(=O)O)c2)cc1C	0	5	-3	-1	x	6	x
O=C1NC(=O)c2cc(NC(=O)C3CCCO3)ccc21 (stereo not given)	0	4	-7	16*	2	-8	2
CCOC(=O)c1c(C)sc(Sc2ccc(Cl)cc2[N+](=O)[O-])c1OC	0	7	-54	1	7	-13	x
C=CCn1c(SC)nnc1C1COc2ccccc2O1 (stereo not given)	0	3	-1	3	x	-7	x
CCCCOC(=O)CSc1nc2ccccc2o1	x	x	-9	12*	x	-27	3
CN(C(=O)COc1ccccc1C(=O)NCCOc1ccccc1)c1ccccc1	-1	2	-80	1	4	-5	x
